Reference: ChEMBL document CHEMBL1138004, “Small molecule antagonists of the CCR2b receptor. Part 2: Discovery process and initial structure-activity relationships of diamine derivatives” (Bioorg Med Chem Lett, 2004)

Tests used:
[1] = target: T1, C-C chemokine receptor type 2 (Homo sapiens, UniProt P41597); assay: Concentration required to inhibit [125I]MCP-1 binding to Chemokine receptor 2B
Method in brief: (§1)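 Radioligand binding with THP-1 cells as the receptor source and human 125I-MCP-1 as the tracer. Inhibition of tracer binding by test compounds was measured.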
Target sequence in this assay (P41597 whole entry): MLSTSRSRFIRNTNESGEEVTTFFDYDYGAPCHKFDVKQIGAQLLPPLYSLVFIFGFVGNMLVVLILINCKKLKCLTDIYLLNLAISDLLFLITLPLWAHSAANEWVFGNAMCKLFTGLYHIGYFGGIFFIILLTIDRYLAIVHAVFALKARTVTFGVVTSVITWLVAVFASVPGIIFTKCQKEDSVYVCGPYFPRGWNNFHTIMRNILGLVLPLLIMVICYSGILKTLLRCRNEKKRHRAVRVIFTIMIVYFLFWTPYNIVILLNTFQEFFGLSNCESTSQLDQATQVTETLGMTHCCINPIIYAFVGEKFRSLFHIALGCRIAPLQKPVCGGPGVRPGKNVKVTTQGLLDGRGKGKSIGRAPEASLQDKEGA

[2] = target: T1, C-C chemokine receptor type 2; assay: Inhibition of [125I]MCP-1 binding to Chemokine receptor 2B; not active; method in brief: as §1
Target sequence in this assay (P41597 whole entry): as above

[3] = target: T1, C-C chemokine receptor type 2; settings: 10 uM
Target sequence in this assay (P41597 whole entry, looked up): as the sequence (P41597 whole entry) above

O=C(CCCC(=O)c1ccccc1)NC1CCN(Cc2ccc(Cl)cc2)C1 (stereo not given)
IC50 [1]: 11 µM

Cc1csc(C(=O)NNC(=O)CNC2CCN(CCC(c3ccccc3)c3ccccc3)C2)c1 (stereo not given)
IC50 [1]: 33 µM

Cc1cccc(C(=O)NCC(=O)NC2CCN(Cc3ccc(Cl)cc3)C2)c1 (stereo not given)
IC50 [1]: 6.9 µM

O=C(CNC(=O)c1cccc(C(F)(F)F)c1)NC[C@H]1CCCN1Cc1ccc(Cl)cc1
IC50 [1]: 0.57 µM

O=C(CCNC(=O)c1ccccc1)NCC1CCCN1Cc1ccc(Cl)cc1 (stereo not given)
IC50 [1]: 40 µM

O=C(CCCC(=O)c1ccccc1)NC1CCCN(Cc2ccc(Cl)cc2)C1 (stereo not given)
IC50 [1]: 87 µM

O=C(CNC(=O)c1cccc(C(F)(F)F)c1)NC1CCN(Cc2ccc(Cl)cc2)C1 (stereo not given)
IC50 [1]: 0.37 µM

O=C(CNC(=O)c1cccc(C(F)(F)F)c1)NC1CCCN(Cc2ccc(Cl)cc2)C1 (stereo not given)
IC50 [1]: 0.66 µM

O=C(CCNC(=O)c1ccccc1)NC1CCN(Cc2ccc(Cl)cc2)C1 (stereo not given)
IC50 [1]: 22 µM

O=C(CNC(=O)c1ccccc1)NC1CCN(Cc2ccc(Cl)cc2)C1 (stereo not given)
IC50 [1]: 42 µM

Cc1csc(C(=O)NNC(=O)CN2CCC(NCc3ccc(Cl)cc3)C2)c1 (stereo not given)
IC50 [1]: 7.8 µM

O=C(CNC(=O)c1cccc(C(F)(F)F)c1)NC[C@@H]1CCCN1Cc1ccc(Cl)cc1
IC50 [1]: 3.1 µM

Cc1csc(C(=O)NNC(=O)CNC2CCN(Cc3ccc(Cl)cc3)C2)c1 (stereo not given)
IC50 [1]: 41 µM

Cc1csc(C(=O)NNC(=O)CN2CCCC2CNCCC(c2ccccc2)c2ccccc2)c1 (stereo not given)
IC50 [1]: 26 µM

Cc1cccc(C(=O)NCC(=O)NC2CCCN(Cc3ccc(Cl)cc3)C2)c1 (stereo not given)
IC50 [1]: 17 µM

O=C(CNC(=O)c1ccccc1)NCC1CCN(Cc2ccc(Cl)cc2)CC1
IC50 [1]: 11 µM

Cc1cccc(C(=O)NCC(=O)NCC2CCN(Cc3ccc(Cl)cc3)CC2)c1
IC50 [1]: 5.5 µM

O=C(CCCC(=O)c1ccccc1)NCC1CCN(Cc2ccc(Cl)cc2)CC1
IC50 [1]: 50 µM

Cc1csc(C(=O)NNC(=O)CN2CCC(NCCC(c3ccccc3)c3ccccc3)C2)c1 (stereo not given)
IC50 [1]: 17 µM

O=C(CNC(=O)c1cccc(C(F)(F)F)c1)N[C@H]1CCN(Cc2ccc(Cl)cc2)C1
IC50 [1]: 1.2 µM

Cc1cccc(C(=O)NCC(=O)NCC2CCCN2Cc2ccc(Cl)cc2)c1 (stereo not given)
IC50 [1]: 14 µM

O=C(CNC(=O)c1ccccc1)NC1CCCN(Cc2ccc(Cl)cc2)C1 (stereo not given)
IC50 [2]: Not Active

O=C(CCNC(=O)c1ccccc1)NCC1CCN(Cc2ccc(Cl)cc2)CC1
IC50 [1]: 64 µM

O=C(CCCC(=O)c1ccccc1)NCC1CCCN1Cc1ccc(Cl)cc1 (stereo not given)
IC50 [1]: 19 µM

O=C(CNC(=O)c1ccccc1)NCC1CCCN1Cc1ccc(Cl)cc1 (stereo not given)
IC50 [1]: 66 µM

O=C(CNC(=O)c1cccc(C(F)(F)F)c1)N[C@@H]1CCN(Cc2ccc(Cl)cc2)C1
inhibition [3]: 49%
IC50 [1]: 0.18 µM

O=C(CCNC(=O)c1ccccc1)NC1CCCN(Cc2ccc(Cl)cc2)C1 (stereo not given)
IC50 [1]: 74 µM

O=C(CNC(=O)c1cccc(C(F)(F)F)c1)NCC1CCCN1Cc1ccc(Cl)cc1 (stereo not given)
IC50 [1]: 2.3 µM

O=C(CNC(=O)c1cccc(C(F)(F)F)c1)NCC1CCN(Cc2ccc(Cl)cc2)CC1
IC50 [1]: 0.7 µM
